{"data": "Measurements pooled from the literature"}
{"SMILES": "O=C1c2[nH]cc3c2C(=NCC3)c2c(-c3ccc(O)cc3)c[nH]c21", "organism": "Babesia divergens", "test": "parasite growth, SYBR Green", "setting": "60 h, blood stage", "measurement": "IC50", "value": "614 nM"}
{"SMILES": "N#Cc1c(-c2ccc(OCc3ccccc3)cc2)c(C(N)=S)c(N)n(N)c1=O", "organism": "Enterobacter cloacae", "test": "microbial growth, well diffusion", "test system": "ATCC23355", "setting": "500 µg/mL", "measurement": "inhibition zone", "value": "15 mm"}
{"SMILES": "CN(Cc1ccc(C(C)(C)C)cc1)Cc1cccc2ccccc12", "organism": "Trichophyton mentagrophytes", "test": "microbial growth, disc diffusion", "test system": "ATCC18748", "setting": "0.0005 µg/mL, 72 h", "measurement": "inhibition zone", "value": "14.5 mm"}
{"SMILES": "N#Cc1c(-c2ccc(OCc3ccccc3)cc2)c(C(N)=O)c(N)n(N)c1=O", "organism": "Enterobacter cloacae", "test": "microbial growth, well diffusion", "test system": "ATCC23355", "setting": "500 µg/mL", "measurement": "inhibition zone", "value": "10 mm"}
{"SMILES": "Cn1cc2c3c1C(=O)C(NCCc1ccc(O)cc1)=CC3=[N+](C)CC2", "organism": "Babesia divergens", "test": "parasite growth, SYBR Green", "setting": "60 h, blood stage", "measurement": "IC50", "value": "12.2 nM"}
{"SMILES": "CN(Cc1ccc(C2(C(F)(F)F)CC2)cc1)Cc1cccc2ccccc12", "organism": "Trichophyton mentagrophytes", "test": "microbial growth, disc diffusion", "test system": "ATCC18748", "setting": "0.001 µg/mL, 72 h", "measurement": "inhibition zone", "value": "8.5 mm"}
{"SMILES": "C[C@@H]1[C@H](O)[C@@H](C)/C=C/C=C/C=C/C=C/C=C/C=C/C=C/[C@H](O[C@@H]2O[C@H](C)[C@@H](O)[C@H](N)[C@@H]2O)C[C@@H]2O[C@](O)(C[C@@H](O)C[C@@H](O)[C@H](O)CC[C@@H](O)C[C@@H](O)CC(=O)O[C@H]1C)C[C@H](O)[C@H]2C(=O)O", "organism": "Trichophyton mentagrophytes", "test": "microbial growth, broth dilution", "test system": "ATCC9533", "setting": "96 h", "measurement": "MIC", "value": "8 µg/mL"}
{"SMILES": "Cc1c(C(N)=O)c(N)n(N)c(=O)c1C#N", "organism": "Enterobacter cloacae", "test": "microbial growth, well diffusion", "test system": "ATCC23355", "setting": "500 µg/mL", "measurement": "inhibition zone", "value": "21 mm"}
{"SMILES": "NC1=CC2=NCCc3c[nH]c(c32)C1=O", "organism": "Babesia divergens", "test": "parasite growth, SYBR Green", "setting": "60 h, blood stage", "measurement": "IC50", "value": "411 nM"}
{"SMILES": "N#Cc1c(-c2ccc(Cl)cc2Cl)c(C(N)=O)c(N)n(N)c1=O", "organism": "Enterobacter cloacae", "test": "microbial growth, well diffusion", "test system": "ATCC23355", "setting": "500 µg/mL", "measurement": "inhibition zone", "value": "14 mm"}
{"SMILES": "COC1=CC(=O)c2ccccc2C1=O", "organism": "Trichophyton mentagrophytes", "test": "microbial growth, broth dilution", "test system": "ATCC9533", "setting": "96 h", "measurement": "MIC", "value": "6.25 µg/mL"}
{"SMILES": "COC1=CC2=[N+](C)CCc3c[nH]c(c32)C1=O", "organism": "Babesia divergens", "test": "parasite growth, SYBR Green", "setting": "60 h, blood stage", "measurement": "IC50", "value": "1000 nM"}
